From PubChem BioAssay
Inconclusive results are not listed. Active and inactive are the calls of the source.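 How the source made its calls, unless noted: active means viability increase at or above a cutoff of the median across tested compounds plus 3 SD (cut at about 8.5% in these data, passing the limit was not always enough); inconclusive means some gains above the cutoff, reason not given; inactive means the rest.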

Columns and labels:
[1] = OD615 S. cerevisiae growth inhibition, permissive medium, pilot counter-assay, permissive growth control for S. cerevisiae lifespan shortening project (AID 705;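 active means growth inhibition above 25% in both replicates, a cutoff set 3 SD above the mean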); details: OD615, 24 h, at 10 µM, stronger effect = higher value
Summary of the method: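 assay system = Saccharomyces cerevisiae strain carrying genetically modified DeaD replicative-lifespan system | technique = absorbance (optical density) at 615 nm | buffer or medium = permissive raffinose/galactose medium | timing = cells pre-grown 4 h, then 24 h compound exposure, 30 °C humidified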

[2] = Restrictive medium S. cerevisiae growth inhibition, OD615, pilot screen of yeast lifespan reduction project, restrictive growth control (AID 706;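 active means growth inhibition above a set limit, 3 SD over mean compound inhibition, in both replicates, cut at about 43% in these data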;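 further: modified DeaD lifespan yeast strain shifted to restrictive glucose medium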); details: OD615, 48 h, at 10 µM, stronger effect = higher value
Summary of the method: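 System: modified S. cerevisiae. Buffer or medium: CSMM-D glucose medium. Incubation: 4 h pre-growth plus 48 h compound exposure, 30 °C. Detection: absorbance (optical density) measured at 615 nm.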

[3] = viability gain of MRP-1-high H69AR cells under doxorubicin, pilot screen, MRP-1 activator project, CellTiter-Glo, duplicate (AID 807); details: H69AR viability with doxorubicin, CellTiter-Glo luminescence; at 10 µM; stronger effect = higher value;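 further: compound pretreatment 18-22 h then 72 h combined with doxorubicin; 0% = doxorubicin alone and 100% = vehicle without doxorubicin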
[4] = growth suppression of beta-catenin knockout HCT116, pilot screen, human colon tumor cells (AID 823;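 active means cell viability at or below a set limit in both duplicate runs, the limit being the all-compound median minus 4 SD, cut at about 23% in these data, passing the limit was not always enough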;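 further: 0% = wells killed by 20 µM Hyamine and 100% = untreated DMSO cell wells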); details: CellTiter-Glo, 60 h, at 10 µM, stronger effect = lower value
[5] = growth suppression of PTEN-deleted HCT116, pilot screen, cell-based, HCT116 clonal line, CellTiter-Glo (AID 824;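 active means viability at or below 27.92% in each of two runs, the all-compound median minus 4 SD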;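 further: 0% = 20 µM Hyamine control and 100% = vehicle cell control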); details: 60 h, at 10 µM, stronger effect = lower value
[6] = inhibitors of the yeast RAM network, pilot screen, dse1pr::URA3 reporter, 5-FOA selection (AID 869;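 active means inhibition over a set limit, the all-compound mean plus 3 SD, in both replicate runs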;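 further: 0% = DMSO wells with no growth and 100% = 10 µM 1-NA-PP1 with full growth; RAM network block rescues cells from 5-FOA so hits raise OD615 growth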); details: S. cerevisiae dse1pr::URA3 5-FOA growth, OD615, 2 d; at 10 µM; stronger effect = higher value; strain carries analog-sensitive mutant Cbk1 kinase
[7] = RAM signaling pathway blockade in yeast – S. cerevisiae, Pdr1DBD-CYC8 efflux-inhibited sensitized strain, primary screen (AID 1298;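 active means RAM network inhibition above 8.4% in each of two replicates, 3 SD over the compound average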;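 further: 0% = DMSO untreated cells without growth and 100% = 10 µM 1-NA-PP1 full growth; higher means more yeast growth rescued from 5-FOA killing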); details: S. cerevisiae cbk1-as DSE1-URA3 strain, 5-FOA growth OD615, 2 d; at 50 µM; stronger effect = higher value

Cc1ccc2oc(=O)c3cnn(CC(=O)NCCN(C)C)c3c2c1
inactive: growth inhibition [1] -13% | growth inhibition [2] -11.6% | viability increase [3] 0.12% | viability [4] 101% | viability [5] 97.7% | inhibition [6] 0.365% | RAM network inhibition [7] 0.55%

COCc1cc(C)nc2sc(C(=O)Nc3nccs3)c(N)c12
inactive: growth inhibition [1] -7.22% | growth inhibition [2] 11.6% | viability increase [3] -5.32% | viability [4] 109% | viability [5] 97.5% | inhibition [6] 0.145% | RAM network inhibition [7] 2.07%

CN(Cc1ccccc1)C(=O)c1ccc2c(c1)OCCO2
inactive: growth inhibition [1] -14.5% | growth inhibition [2] -4.09% | viability increase [3] -0.29% | viability [4] 89.5% | viability [5] 94.6% | inhibition [6] 1.48% | RAM network inhibition [7] 3.49%

CC(=O)C1=C(C)NC(=O)NC1c1ccccc1 (stereo unspecified)
inactive: growth inhibition [1] -7.36% | growth inhibition [2] -18.6% | viability increase [3] -2.61% | viability [4] 87.3% | viability [5] 91.5% | inhibition [6] 1.03% | RAM network inhibition [7] 5.38%

O=C(CCC(=O)OCCCC(F)(F)C(F)(F)F)Nc1ccccc1
inactive: growth inhibition [1] -3.25% | growth inhibition [2] 3.78% | viability increase [3] 1.41% | viability [4] 100% | viability [5] 104% | inhibition [6] 0.785% | RAM network inhibition [7] 3.34%

Cc1ccc(NC(=O)CN(c2cc(C)cc(C)c2)S(=O)(=O)c2c(C)noc2C)nc1
inactive: growth inhibition [1] -8.61% | growth inhibition [2] -7.12% | viability increase [3] -3.03% | viability [4] 69.4% | viability [5] 70.6% | inhibition [6] 0.895% | RAM network inhibition [7] 7.84%

Cc1ccc(-n2c3c(cc(C(=O)NCc4ccco4)c2=O)C(=O)CC(C)(C)C3)cc1
inactive: growth inhibition [1] -5.76% | growth inhibition [2] -4.77% | viability increase [3] -5.37% | viability [4] 83% | viability [5] 85.6% | inhibition [6] -0.235% | RAM network inhibition [7] 3.42%

O=C(CN1CCOc2ccccc21)N1CCCC1
inactive: growth inhibition [1] -21.1% | growth inhibition [2] -8.8% | viability increase [3] -5.56% | viability [4] 100% | viability [5] 90.5% | inhibition [6] 0.98% | RAM network inhibition [7] 1.32%

CC(C)OC(=O)c1nnc(Cc2ccc(Cl)cc2)o1
inactive: growth inhibition [1] -6.46% | growth inhibition [2] 9.87% | viability increase [3] 0.7% | viability [4] 102% | viability [5] 102% | inhibition [6] -0.06% | RAM network inhibition [7] 1.93%

O=S(=O)(NCc1csc(-c2cccnc2)n1)c1cccs1
inactive: growth inhibition [1] 5.38% | growth inhibition [2] -1.74% | viability increase [3] -0.79% | viability [4] 98% | viability [5] 90% | inhibition [6] 1.69% | RAM network inhibition [7] 1.3%

CN1CCN(CCNC(=O)c2cc3c(=O)n(C)c4ccccc4c3n2C)CC1
inactive: growth inhibition [1] -12.9% | growth inhibition [2] -20% | viability increase [3] -4.6% | viability [4] 82.3% | viability [5] 81.3% | inhibition [6] 0.755% | RAM network inhibition [7] 1.04%

CCOC(=O)N1CCN(c2c(N3CCc4ccccc43)c(=O)c2=O)CC1
inactive: growth inhibition [1] -9.63% | growth inhibition [2] 14.6% | viability increase [3] -1.52% | viability [4] 105% | viability [5] 100% | inhibition [6] 2.05% | RAM network inhibition [7] -0.74%

CCCC1(C(=O)O)NC(c2ccc(OC)cc2O)C2C(=O)N(c3ccc(OC)cc3)C(=O)C21 (stereo unspecified)
inactive: growth inhibition [1] -7.46% | growth inhibition [2] 1.98% | viability increase [3] -0.54% | viability [4] 95.8% | viability [5] 91.6% | inhibition [6] 1.48% | RAM network inhibition [7] 2.34%

COc1ccc(N2C(=O)C3CCCN3C2c2cccc(OC)c2)cc1 (stereo unspecified)
inactive: growth inhibition [1] 2.15% | growth inhibition [2] -0.935% | viability increase [3] -1.99% | viability [4] 98.9% | viability [5] 104% | inhibition [6] 1.75% | RAM network inhibition [7] -1.67%

Cc1ccc(CCN2C(=O)CCC2(C)C(=O)NC2CCCC2)cc1 (stereo unspecified)
inactive: growth inhibition [1] -7.04% | growth inhibition [2] -1.27% | viability increase [3] -4.22% | viability [4] 97.5% | viability [5] 100% | inhibition [6] 1.19% | RAM network inhibition [7] 5.93%

Cn1c(=O)c2c(SCc3cccnc3)nc(C3CC3)nc2n(C)c1=O
inactive: growth inhibition [1] 1.77% | growth inhibition [2] -1.23% | viability increase [3] 0.27% | viability [4] 94.5% | viability [5] 83.4% | inhibition [6] -0.18% | RAM network inhibition [7] -1.65%

Cn1c(=O)cc(N2CCCCC2)[nH]c1=O
inactive: growth inhibition [1] -15.3% | growth inhibition [2] -7.48% | viability increase [3] -0.1% | viability [4] 111% | viability [5] 97% | inhibition [6] 1.59% | RAM network inhibition [7] -0.8%

Cc1ccc(OCCNC(=O)c2ccccc2N)cc1
inactive: growth inhibition [1] 1.82% | growth inhibition [2] -18.1% | viability increase [3] -2.73% | viability [4] 103% | viability [5] 97.6% | inhibition [6] 0.785% | RAM network inhibition [7] -0.05%

C=CCn1c(SCC(=O)N2CCOCC2)nc(O)c(Cc2ccccc2)c1=O
inactive: growth inhibition [1] -12.9% | growth inhibition [2] -8.77% | viability increase [3] 1.77% | viability [4] 99.4% | viability [5] 98.5% | inhibition [6] 1.49% | RAM network inhibition [7] 1.73%

Cc1ccc(-c2nc(CS(=O)CC(=O)NCCCN3CC(C)CC(C)C3)c(C)o2)cc1 (stereo unspecified)
inactive: growth inhibition [1] -14.2% | growth inhibition [2] -13.2% | viability increase [3] -4.27% | viability [4] 77.5% | viability [5] 79.1% | inhibition [6] 0.255% | RAM network inhibition [7] 2.65%

Fc1ccc(OCc2nc(-c3ccc(Br)o3)no2)c(F)c1
inactive: growth inhibition [1] -8.99% | growth inhibition [2] -12.8% | viability increase [3] 2.67% | viability [4] 99.5% | viability [5] 97.7% | inhibition [6] 0.82% | RAM network inhibition [7] 3.12%

O=C(NCC1CCCO1)c1ccc2c(=O)n(CCc3ccccc3)c(=O)[nH]c2c1 (stereo unspecified)
inactive: growth inhibition [1] -3.02% | growth inhibition [2] -27% | viability increase [3] -1.15% | viability [4] 104% | viability [5] 102% | inhibition [6] 4.28% | RAM network inhibition [7] 3.8%

CCOC(=O)N1CCN(C(=O)CSc2nc3c([nH]c4ccccc43)c(=O)n2C)CC1
inactive: growth inhibition [1] 1.46% | growth inhibition [2] -8.89% | viability increase [3] -4.86% | viability [4] 91.1% | viability [5] 82.2% | inhibition [6] 2.34% | RAM network inhibition [7] 3.41%

Cc1nn(C(=O)CN2C(=O)c3ccccc3C2=O)c(C)c1Br
inactive: growth inhibition [1] -4.13% | growth inhibition [2] 3.1% | viability increase [3] -1.05% | viability [4] 101% | viability [5] 103% | inhibition [6] 0.84% | RAM network inhibition [7] 4.29%

CCOC(=O)NC(Nc1cc(C)ccn1)(C(F)(F)F)C(F)(F)F
inactive: growth inhibition [1] 0.885% | growth inhibition [2] -3.62% | viability increase [3] -1.93% | viability [4] 104% | viability [5] 100% | inhibition [6] 0.28% | RAM network inhibition [7] -1.18%

CCOc1ccc(N(CC(=O)N2CCN(c3ccccc3)CC2)S(=O)(=O)c2c(C)noc2C)cc1
inactive: growth inhibition [1] 1.67% | growth inhibition [2] -1.08% | viability increase [3] -5.76% | viability [4] 76.4% | viability [5] 67.7% | inhibition [6] 1.49% | RAM network inhibition [7] 1.85%

Nc1nc(SCC(=O)NCCCO)nc2sc3c(c12)CCC3
inactive: growth inhibition [1] -8.84% | growth inhibition [2] -4.31% | viability increase [3] -1.44% | viability [4] 96.1% | viability [5] 94% | inhibition [6] 1.44% | RAM network inhibition [7] 0.31%

COc1ccc(OC)c(NC(=O)c2ccc(NC(C)=O)cc2)c1
inactive: growth inhibition [1] -22.5% | growth inhibition [2] -12.5% | viability increase [3] 0.76% | viability [4] 109% | viability [5] 101% | inhibition [6] 1.2% | RAM network inhibition [7] 5.24%

Cc1cc(N2CCCc3ccccc32)n2ncnc2n1
inactive: growth inhibition [1] -2.53% | growth inhibition [2] -1.67% | viability increase [3] -1.21% | viability [4] 97.9% | viability [5] 105% | inhibition [6] 0.97% | RAM network inhibition [7] 0.93%

Cc1cc(C)nc(SCCCn2c(=O)[nH]c3ccccc32)n1
inactive: growth inhibition [1] -6.43% | growth inhibition [2] -7.19% | viability increase [3] 1.32% | viability [4] 99.9% | viability [5] 90.5% | inhibition [6] 1.02% | RAM network inhibition [7] 10.9%

CCOc1ccc(C2c3c(oc4cc(C)c(C)cc4c3=O)C(=O)N2CCCN2CCOCC2)cc1 (stereo unspecified)
inactive: growth inhibition [1] -1.96% | growth inhibition [2] -6.06% | viability increase [3] -3.05% | viability [4] 94.1% | viability [5] 94.6% | inhibition [6] 0.615% | RAM network inhibition [7] 2.24%

Fc1cc(Br)ccc1Nc1nc2ccccc2n2nnnc12
inactive: growth inhibition [1] -15.9% | growth inhibition [2] -15% | viability increase [3] -4.01% | viability [4] 91.5% | viability [5] 87.2% | inhibition [6] 1.94% | RAM network inhibition [7] 5.36%

O=C(CCCC(=O)n1cnc2ccccc21)n1cnc2ccccc21
inactive: growth inhibition [1] -3.46% | growth inhibition [2] 4.09% | viability increase [3] -1.98% | viability [4] 96.2% | viability [5] 92.9% | inhibition [6] 1.08% | RAM network inhibition [7] 0.98%
